Converted amounts (≈) assume the structure as drawn. The source made the active and inactive calls. The calls are words filed in the database; no cut-off is given here.

A word on the GI50: it is the concentration at which growth is held to half of that of the control. Lower therefore signals more potent growth inhibition.

Data set [1] has as its system Escherichia coli. Description: Antibacterial activity against Escherichia coli AS19 after 4 hrs. It counts as functional. Conditions: AS19, 4 h.
Data set [2] has as its system Escherichia coli. Kind of data set: Mutagenic activity in Escherichia coli assessed as induction of frame shift mutation.
Data set [3] deals with Escherichia coli. Description: Antibacterial activity against Escherichia coli AS19 at 10 ug/ml after 3 days in presence of M9 buffer. It counts as functional, organism-based. Put shortly: (§1)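 Overnight LB culture of AS19 (pBRF14C) diluted to 10⁵-10⁶ cells/mL in M9 buffer (NH4Cl, Na2HPO4, KH2PO4); tryptanthrins at final 0.05-10 μg/mL (0.2-40 μM), 37 °C up to 72 h. Samples at ~12 h intervals plated on LB + ampicillin, counted after 24 h; surviving fraction relative to untreated M9 cells; duplicate samples, 4-8 repetitions.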

Data set [4] concerns Escherichia coli. Kind of data set: Antibacterial activity against Escherichia coli AS19 assessed as growth inhibition at 10 ug/ml after 4 hrs. It counts as functional, organism-based.
For data set [5], the system named is Escherichia coli. Kind of data set: Antibacterial activity against Escherichia coli AS19 at 0.5 to 10 ug/ml after 3 days in presence of M9 buffer. Conditions: 0.05 to 10 ug/ml, in the assay text read “0.05 to 10 ug/ml” for “0.5 to 10 ug/ml”. The format is functional, organism-based. Summed up:
as §1

Data set [6] addresses T1, DNA topoisomerase 1 (Homo sapiens) (UniProt P11387).
T1 sequence (whole entry): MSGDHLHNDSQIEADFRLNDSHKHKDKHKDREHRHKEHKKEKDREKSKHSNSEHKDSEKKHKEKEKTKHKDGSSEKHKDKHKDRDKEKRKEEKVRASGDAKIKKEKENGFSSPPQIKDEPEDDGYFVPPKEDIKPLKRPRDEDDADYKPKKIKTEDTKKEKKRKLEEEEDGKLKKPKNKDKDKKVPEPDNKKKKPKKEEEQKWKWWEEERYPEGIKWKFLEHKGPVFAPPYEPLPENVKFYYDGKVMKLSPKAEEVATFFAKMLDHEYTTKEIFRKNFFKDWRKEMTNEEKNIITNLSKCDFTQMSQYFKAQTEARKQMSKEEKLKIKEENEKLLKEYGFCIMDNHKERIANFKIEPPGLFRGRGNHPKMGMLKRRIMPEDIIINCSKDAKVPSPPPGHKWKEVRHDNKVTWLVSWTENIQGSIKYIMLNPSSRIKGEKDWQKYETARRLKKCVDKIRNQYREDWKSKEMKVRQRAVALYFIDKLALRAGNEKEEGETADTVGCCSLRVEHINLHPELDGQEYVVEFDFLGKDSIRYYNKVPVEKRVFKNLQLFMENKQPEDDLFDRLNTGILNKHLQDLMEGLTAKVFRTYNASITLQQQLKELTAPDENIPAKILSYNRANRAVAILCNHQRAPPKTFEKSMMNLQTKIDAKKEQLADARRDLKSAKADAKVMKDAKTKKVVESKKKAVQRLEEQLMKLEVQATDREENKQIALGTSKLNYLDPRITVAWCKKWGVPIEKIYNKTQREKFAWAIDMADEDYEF
Description: Inhibition of human topoisomerase 1-mediated relaxation of circular DNA. Summed up:
(§2)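 Relaxation assay: 0.25 μg pGEM-3Z (2743 bp, CsCl-purified) with 1 U human topoisomerase I in 10 mM Tris pH 7.9, 150 mM NaCl, 0.1 mM spermidine, 5% glycerol, tryptanthrin 10-100 μg/mL, 2 h 37 °C (or pre-relaxed 1 h, then drug 1-2 h). Stopped with sarkosyl; 1.5% agarose ± 2 μg/mL chloroquine, 50 V 3-4 h, ethidium stain; drugs bound = (Ldrug−Lo)×360°/28°.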

The subject of data set [7] is Escherichia coli. Kind of data set: Antibacterial activity against Escherichia coli AS19 at 0.4 ug/ml after 3 days in presence of M9 buffer. The format is functional, organism-based. Put shortly: as §1
The test system of data set [8] is Escherichia coli. Description: Antibacterial activity against Escherichia coli AS19 in presence of 360 nm light. It counts as functional, organism-based.
Data set [9] deals with Escherichia coli. Description: Antibacterial activity against Escherichia coli AS19 at 0.6 to 2 ug/ml. The format is functional, organism-based.
The target in data set [10] is T1, DNA topoisomerase 1 (Homo sapiens). Kind of data set: Inhibition of human topoisomerase 1-mediated relaxation of circular DNA at 100 ug/ml. Put shortly:
as §2

The subject of data set [11] is Escherichia coli. Description: Antibacterial activity against Escherichia coli AS19 at 0.1 ug/ml. The format is functional, organism-based.
For data set [12], the system named is Escherichia coli. Kind of data set: Antibacterial activity against Escherichia coli AS19 at 1 ug/ml after 4 hrs. It counts as functional, organism-based.
For data set [13], the system named is Escherichia coli. Description: Antibacterial activity against Escherichia coli AS19 at 0.01 ug/ml. The format is functional, organism-based.
For data set [14], the system named is Escherichia coli. Kind of data set: Antibacterial activity against Escherichia coli AS19 at 2.5 to 20 ug/ml after 4 hrs. It counts as functional, organism-based.
Data set [15] relates to Escherichia coli. Kind of data set: Antibacterial activity against Escherichia coli AS19 assessed as cell viability at 10 ug/ml after 20 to 24 hrs. The format is functional. Summed up:
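LB growth assay with AS19 (pBRF14C) at 37 °C with shaking; after 20-24 h exposure, dilutions in M9 buffer plated (200-400 cells) on LB + 30 μg/mL ampicillin, colonies counted after 24 h at 37 °C; viability = treated cells/mL divided by untreated cells/mL.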

Compound `O=C1c2ccccc2-n2c1nc1ncccc1c2=O` registered a GI50 in [1] of 1.3 µg/mL (≈ 5.22 µM). The “fold change (FC)” value in data set [2] is recorded as 22. Further, the outcome in data set [3] and in data set [5] was Active. The “growth inhibition (GI)” value in data set [4] was “Active”. Also, the inhibition entry in data set [6] is “inactive”.
As for `O=C1c2cc(F)ccc2-n2c1nc1ccccc1c2=O`, in data set [7], the result was Active.
With `O=c1c2ccccc2nc2n1-c1ccc(F)cc1/C2=N\O`, the outcome in [3] was Active. Moreover, in data set [8], the outcome was inactive.
Take `O=Nc1c2ccccc2n2c(O)c3ccccc3nc12`: the outcome in [8] was inactive.
For the compound `O=c1c2cccnc2nc2n1-c1ccccc1/C2=N\O`, in data set [8], the result was inactive.
With `O=C1c2ccccc2-n2c1nc1nccnc1c2=O`, in data set [1], halving of growth (GI50) required 1.5 µg/mL (≈ 5.99 µM). For the same compound, the result in [3], in [8] and in data set [9] was Active. For the same compound, in data set [4], the “growth inhibition (GI)” value is “Active”.
On to `O=C1c2cc(Br)ccc2-n2c1nc1ccccc1c2=O`, for which the outcome in [7] was Active.
In data set [1], `O=C1c2ccccc2-n2c1nc1ccccc1c2=O` [TRYPTANTHRIN] displayed a GI50 of 2.25 µg/mL (≈ 9.06 µM). The “growth inhibition (GI)” value in data set [4] is “Active”.
In the case of `O=C1c2cc([N+](=O)[O-])ccc2-n2c1nc1ccccc1c2=O`, the inhibition entry in [10] was “inactive”. In data set [1], this compound yielded a GI50 of 0.6 µg/mL (≈ 2.05 µM). For the same compound, the “growth inhibition (GI)” value in data set [4] is “Active”.
As to `O=C1c2cc(F)ccc2-n2c1nc1ncccc1c2=O`, it took 0.6 µg/mL (≈ 2.25 µM) to inhibit growth in data set [1] by half (GI50). Moreover, the “fold change (FC)” value in data set [2] came out at 4. Moreover, the outcome in data set [3], in data set [12] and in data set [14] was Active. Further, the result in data set [11] and in [13] was inactive. In addition, in data set [4], the “growth inhibition (GI)” value is “Active”. In data set [15], the Activity was found to be 15%.
